Data reported in ChEMBL document CHEMBL1151423, “Pharmacokinetics-pharmacodynamics of gatifloxacin in a lethal murine Bacillus anthracis inhalation infection model” (Antimicrob Agents Chemother, 2007).
Converted amounts (≈) assume the structure as drawn.

What was measured:
[1] = Apparent total clearance in human; type: ADME, organism-based; conditions: in vivo, read-out: CLt/F (converted)
[2] = Half life in human; type: ADME, organism-based; conditions: in vivo
[3] = Half life in mouse at 10 to 100 mg/kg, ip; type: ADME, organism-based; parameters: dose 10-100 mg/kg, route intraperitoneal; conditions: in vivo
How it was run: (§1)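 Mice, three groups, each received a single intraperitoneal gatifloxacin dose of 10, 50 or 100 mg/kg. Sera were taken by exsanguination under anaesthesia from three mice per group at 0.25–12 h post-dose and stored at −70°C. Levels were measured by bioassay (S. aureus ATCC 29213 indicator; standard curve in control mouse serum) in triplicate, detection range 0.12–64 μg/ml. Pooled data were fitted by maximum likelihood to a two-compartment model with first-order absorption and lag time.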

[4] = test system: Mus musculus; assay: Apparent distribution clearance in mouse at 10 to 100 mg/kg, ip; type: ADME, organism-based; parameters: dose 10-100 mg/kg, route intraperitoneal; conditions: in vivo; how it was run: as §1
[5] = test system: Mus musculus; assay: Tlag in mouse at 10 to 100 mg/kg, ip; type: ADME, organism-based; parameters: dose 10-100 mg/kg, route intraperitoneal; conditions: in vivo; how it was run: as §1
[6] = test system: Mus musculus; assay: Apparent peripheral volume of distribution in mouse at 10 to 100 mg/kg, ip; type: ADME, organism-based; parameters: dose 10-100 mg/kg, route intraperitoneal; conditions: in vivo; how it was run: as §1
[7] = test system: Bacillus anthracis; assay: Antimicrobial activity against Bacillus anthracis Ames after 18 hrs by microdilution method; type: functional
[8] = test system: Mus musculus; assay: Apparent volume of distribution with respect to the bioavailability in mouse at 10 to 100 mg/kg, ip; type: ADME, organism-based; conditions: in vivo; how it was run: as §1
[9] = Apparent total clearance in mouse at 10 to 100 mg/kg, ip; type: ADME, organism-based; parameters: dose 10-100 mg/kg, route intraperitoneal; conditions: in vivo, read-out: CLt/F (converted); how it was run: as §1
[10] = Ratio of AUC (0 to 24 hrs) for Staphylococcus infected patient to MIC for Staphylococcus; type: functional
[11] = Ratio of AUC (0 to 24 hrs) for Enterococcus infected patient to MIC for Enterococcus; type: functional
[12] = Ratio of AUC (0 to 24 hrs) for Staphylococcus aureus infected ICR/Swiss mouse model to MIC for Staphylococcus aureus; type: functional

`COc1c(N2CCNC(C)C2)c(F)cc2c(=O)c(C(=O)O)cn(C3CC3)c12` (configuration not stated) [GATIFLOXACIN] gave a CL/F [1] of 1.67 mL/min/kg, a half-life [2] of 9 h and a half-life [3] of 0.6 h. The CLd/F [4] was 128 mL/min/kg, the Tlag [5] was 0.23 h and the Vp/F [6] was 1.6 L/kg. The MIC [7] was 0.125 µg/mL (≈ 0.333 µM), the Vc/F [8] was 0.2 L/kg and the CL/F [9] was 45 mL/min/kg. It also gave a Ratio [10] of 85, a Ratio [11] of 85 and a Ratio [12] of 83.
